Assay [1] has as its target Tyrosine-protein kinase CSK (Homo sapiens, UniProt P41240). As to the kind of experiment: Inhibition of CSK in human HeLa cells lysate at 10 uM pre incubated for 15 mins followed by ATP acyl phosphate probe addition and measured after 10 mins by LC-MS/MS analysis relative to control. To be noted: time 25.0 min. The class given is subcellular.
Assay [2] relates to Lewis lung carcinoma. As to the kind of experiment: Antitumor activity against PML knock down mouse LL2 cells allografted in C57Bl/6 mouse assessed as reduction tumor growth at 50 mg/kg, ip administered on day 7 post implantation measured after 17 days. The class given is functional, organism-based. To be noted: time 10.0 day.
The target of assay [3] is Serine/threonine-protein kinase/endoribonuclease IRE1 (Homo sapiens, UniProt O75460). As to the kind of experiment: Inhibition of IRE1 in human HeLa cells lysate at 2 uM pre incubated for 15 mins followed by ADP acyl phosphate probe addition and measured after 10 mins by LC-MS/MS analysis relative to control. Format: subcellular. As to conditions: time 25.0 min.
Assay [4] in a line: Inhibition of NEK6/7 in human HeLa cells lysate at 2 uM pre incubated for 15 mins followed by ADP acyl phosphate probe addition and measured after 10 mins by LC-MS/MS analysis relative to control. As to conditions: 25 min, condition cancer.
Assay [5] has as its target p38 delta/gamma (Homo sapiens) (UniProt O15264+P53778). Put plainly: Inhibition of p38d/p38g in human HeLa cells lysate at 50 uM pre incubated for 15 mins followed by ATP acyl phosphate probe addition and measured after 10 mins by LC-MS/MS analysis relative to control. The class given is subcellular. As to conditions: time 25.0 min.
The target of assay [6] is MAP/microtubule affinity-regulating kinase 3 (Homo sapiens, UniProt P27448). Put plainly: Inhibition of MARK3 in human HeLa cells lysate at 2 uM pre incubated for 15 mins followed by ADP acyl phosphate probe addition and measured after 10 mins by LC-MS/MS analysis relative to control. Format: subcellular. To be noted: time 25.0 min.
Assay [7] deals with T1, Serine/threonine-protein kinase Nek9 (Homo sapiens) (UniProt Q8TD19).
T1 sequence (whole entry): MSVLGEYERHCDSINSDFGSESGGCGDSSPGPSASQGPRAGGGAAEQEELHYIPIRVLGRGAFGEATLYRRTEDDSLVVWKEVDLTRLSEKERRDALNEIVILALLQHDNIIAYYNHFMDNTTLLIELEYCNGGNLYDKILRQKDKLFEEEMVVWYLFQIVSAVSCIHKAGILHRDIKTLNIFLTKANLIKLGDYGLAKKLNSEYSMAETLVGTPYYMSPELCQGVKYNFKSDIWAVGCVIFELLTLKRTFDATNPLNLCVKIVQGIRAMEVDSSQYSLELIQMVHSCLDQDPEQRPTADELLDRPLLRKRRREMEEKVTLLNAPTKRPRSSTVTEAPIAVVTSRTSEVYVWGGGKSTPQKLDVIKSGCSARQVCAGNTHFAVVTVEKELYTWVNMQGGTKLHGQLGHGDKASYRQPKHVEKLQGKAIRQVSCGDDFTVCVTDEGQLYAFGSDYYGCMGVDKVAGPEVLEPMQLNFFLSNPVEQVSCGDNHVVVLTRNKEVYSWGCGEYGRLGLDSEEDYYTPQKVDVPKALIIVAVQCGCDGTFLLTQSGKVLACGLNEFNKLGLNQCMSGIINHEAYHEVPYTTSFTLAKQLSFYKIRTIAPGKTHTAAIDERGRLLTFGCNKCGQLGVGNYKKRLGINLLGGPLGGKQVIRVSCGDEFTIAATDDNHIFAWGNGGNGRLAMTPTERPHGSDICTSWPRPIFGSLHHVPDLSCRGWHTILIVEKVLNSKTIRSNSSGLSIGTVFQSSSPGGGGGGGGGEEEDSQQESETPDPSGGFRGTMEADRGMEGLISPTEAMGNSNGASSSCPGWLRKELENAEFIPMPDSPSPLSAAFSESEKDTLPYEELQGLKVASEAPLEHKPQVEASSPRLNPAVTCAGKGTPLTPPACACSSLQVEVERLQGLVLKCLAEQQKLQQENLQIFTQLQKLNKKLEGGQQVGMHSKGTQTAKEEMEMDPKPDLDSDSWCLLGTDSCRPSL
Put plainly: Inhibition of NEK9 in human HeLa cells lysate at 2 uM pre incubated for 15 mins followed by ADP acyl phosphate probe addition and measured after 10 mins by LC-MS/MS analysis relative to control. Format: subcellular. To be noted: time 25.0 min.

Assay [8] has as its target T2, STE20-related kinase adapter protein beta (Homo sapiens) (UniProt Q9C0K7).
T2 sequence (whole entry): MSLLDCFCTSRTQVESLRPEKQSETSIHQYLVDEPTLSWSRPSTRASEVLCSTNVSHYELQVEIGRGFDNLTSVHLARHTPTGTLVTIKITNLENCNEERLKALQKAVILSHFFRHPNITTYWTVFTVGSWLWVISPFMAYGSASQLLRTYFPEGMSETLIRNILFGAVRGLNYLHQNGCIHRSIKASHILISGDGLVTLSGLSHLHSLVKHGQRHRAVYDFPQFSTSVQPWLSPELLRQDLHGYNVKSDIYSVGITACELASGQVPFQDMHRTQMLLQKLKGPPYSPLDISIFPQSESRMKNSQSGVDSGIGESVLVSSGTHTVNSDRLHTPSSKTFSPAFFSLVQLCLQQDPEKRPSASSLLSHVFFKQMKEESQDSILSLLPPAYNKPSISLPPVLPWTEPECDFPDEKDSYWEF
Put plainly: Inhibition of ALS2CR2 in human HeLa cells lysate at 2 uM pre incubated for 15 mins followed by ADP acyl phosphate probe addition and measured after 10 mins by LC-MS/MS analysis relative to control. To be noted: time 25.0 min. The class given is subcellular. In outline:
(§1)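 HeLa cell lysates (5 mg/mL total protein) were preincubated with inhibitor at 0, 0.8, 2, 10 or 50 μM for 15 min. ATP or ADP acylphosphate probe was then added (5 μM final) for 10 min, and reactions were stopped with urea. Up to four fragment ions per kinase probe-peptide were quantified by targeted MS. % inhibition was taken relative to untreated lysate. Run in duplicate.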

Assay [9] deals with STE20-related kinase adapter protein beta (Homo sapiens, UniProt Q9C0K7). As to the kind of experiment: Inhibition of ALS2CR2 in human HeLa cells lysate pre incubated for 15 mins followed by ADP acyl phosphate probe addition and measured after 10 mins by LC-MS/MS analysis. The class given is subcellular. In outline: as §1
For assay [10], the target named is T1, Serine/threonine-protein kinase Nek9 (Homo sapiens). Put plainly: Inhibition of NEK9 in human HeLa cells lysate at 50 uM pre incubated for 15 mins followed by ATP acyl phosphate probe addition and measured after 10 mins by LC-MS/MS analysis relative to control. The class given is subcellular. As to conditions: time 25.0 min.
The target in assay [11] is Eukaryotic translation initiation factor 2-alpha kinase 3 (Homo sapiens, UniProt Q9NZJ5). Put plainly: Inhibition of PEK in human HeLa cells lysate pre incubated for 15 mins followed by ATP acyl phosphate probe addition and measured after 10 mins by LC-MS/MS analysis. The class given is subcellular.
In assay [12] the target is DNA-dependent protein kinase catalytic subunit (Homo sapiens, UniProt P78527). Put plainly: Inhibition of PRKDC in human HeLa cells lysate at 50 uM pre incubated for 15 mins followed by ADP acyl phosphate probe addition and measured after 10 mins by LC-MS/MS analysis relative to control. The class given is subcellular. As to conditions: time 25.0 min.
The target of assay [13] is eIF-2-alpha kinase GCN2 (Homo sapiens, UniProt Q9P2K8). As to the kind of experiment: Inhibition of GCN2 in human HeLa cells lysate at 50 uM pre incubated for 15 mins followed by ATP acyl phosphate probe addition and measured after 10 mins by LC-MS/MS analysis relative to control. The class given is subcellular. To be noted: time 25.0 min.

Active and inactive are the calls of the source. No cut-off for these calls is given here.

Eukaryotic translation initiation factor 2-alpha kinase 3, sequence (Q9NZJ5 whole entry): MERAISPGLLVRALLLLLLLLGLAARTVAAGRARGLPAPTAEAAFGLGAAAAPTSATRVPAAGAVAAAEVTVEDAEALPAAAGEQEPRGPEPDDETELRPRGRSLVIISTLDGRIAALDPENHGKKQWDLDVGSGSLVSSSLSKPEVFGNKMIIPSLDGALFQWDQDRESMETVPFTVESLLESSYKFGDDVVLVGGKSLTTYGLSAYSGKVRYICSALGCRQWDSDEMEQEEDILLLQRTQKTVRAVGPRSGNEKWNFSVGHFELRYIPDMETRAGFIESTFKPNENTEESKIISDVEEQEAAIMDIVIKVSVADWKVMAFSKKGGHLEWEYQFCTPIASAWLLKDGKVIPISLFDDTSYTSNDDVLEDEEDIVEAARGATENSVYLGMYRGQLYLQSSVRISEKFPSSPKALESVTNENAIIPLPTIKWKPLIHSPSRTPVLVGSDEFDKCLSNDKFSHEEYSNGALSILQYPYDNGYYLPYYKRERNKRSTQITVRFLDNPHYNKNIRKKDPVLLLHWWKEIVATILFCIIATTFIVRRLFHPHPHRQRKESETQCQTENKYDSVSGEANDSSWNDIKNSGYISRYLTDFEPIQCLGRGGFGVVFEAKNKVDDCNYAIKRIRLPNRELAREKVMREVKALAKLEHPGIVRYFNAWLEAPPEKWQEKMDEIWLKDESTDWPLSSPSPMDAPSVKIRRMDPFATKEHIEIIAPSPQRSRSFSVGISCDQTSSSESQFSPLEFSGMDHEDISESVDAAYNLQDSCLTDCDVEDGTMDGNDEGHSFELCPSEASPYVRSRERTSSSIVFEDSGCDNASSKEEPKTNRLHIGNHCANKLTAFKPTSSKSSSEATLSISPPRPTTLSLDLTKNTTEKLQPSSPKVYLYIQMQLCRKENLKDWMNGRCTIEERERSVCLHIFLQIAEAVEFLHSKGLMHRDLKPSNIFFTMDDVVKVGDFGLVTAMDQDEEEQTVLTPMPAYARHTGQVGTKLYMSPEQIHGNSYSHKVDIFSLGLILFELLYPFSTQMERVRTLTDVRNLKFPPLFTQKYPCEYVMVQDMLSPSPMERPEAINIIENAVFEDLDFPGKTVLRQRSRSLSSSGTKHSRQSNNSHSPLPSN
eIF-2-alpha kinase GCN2, sequence (Q9P2K8 whole entry): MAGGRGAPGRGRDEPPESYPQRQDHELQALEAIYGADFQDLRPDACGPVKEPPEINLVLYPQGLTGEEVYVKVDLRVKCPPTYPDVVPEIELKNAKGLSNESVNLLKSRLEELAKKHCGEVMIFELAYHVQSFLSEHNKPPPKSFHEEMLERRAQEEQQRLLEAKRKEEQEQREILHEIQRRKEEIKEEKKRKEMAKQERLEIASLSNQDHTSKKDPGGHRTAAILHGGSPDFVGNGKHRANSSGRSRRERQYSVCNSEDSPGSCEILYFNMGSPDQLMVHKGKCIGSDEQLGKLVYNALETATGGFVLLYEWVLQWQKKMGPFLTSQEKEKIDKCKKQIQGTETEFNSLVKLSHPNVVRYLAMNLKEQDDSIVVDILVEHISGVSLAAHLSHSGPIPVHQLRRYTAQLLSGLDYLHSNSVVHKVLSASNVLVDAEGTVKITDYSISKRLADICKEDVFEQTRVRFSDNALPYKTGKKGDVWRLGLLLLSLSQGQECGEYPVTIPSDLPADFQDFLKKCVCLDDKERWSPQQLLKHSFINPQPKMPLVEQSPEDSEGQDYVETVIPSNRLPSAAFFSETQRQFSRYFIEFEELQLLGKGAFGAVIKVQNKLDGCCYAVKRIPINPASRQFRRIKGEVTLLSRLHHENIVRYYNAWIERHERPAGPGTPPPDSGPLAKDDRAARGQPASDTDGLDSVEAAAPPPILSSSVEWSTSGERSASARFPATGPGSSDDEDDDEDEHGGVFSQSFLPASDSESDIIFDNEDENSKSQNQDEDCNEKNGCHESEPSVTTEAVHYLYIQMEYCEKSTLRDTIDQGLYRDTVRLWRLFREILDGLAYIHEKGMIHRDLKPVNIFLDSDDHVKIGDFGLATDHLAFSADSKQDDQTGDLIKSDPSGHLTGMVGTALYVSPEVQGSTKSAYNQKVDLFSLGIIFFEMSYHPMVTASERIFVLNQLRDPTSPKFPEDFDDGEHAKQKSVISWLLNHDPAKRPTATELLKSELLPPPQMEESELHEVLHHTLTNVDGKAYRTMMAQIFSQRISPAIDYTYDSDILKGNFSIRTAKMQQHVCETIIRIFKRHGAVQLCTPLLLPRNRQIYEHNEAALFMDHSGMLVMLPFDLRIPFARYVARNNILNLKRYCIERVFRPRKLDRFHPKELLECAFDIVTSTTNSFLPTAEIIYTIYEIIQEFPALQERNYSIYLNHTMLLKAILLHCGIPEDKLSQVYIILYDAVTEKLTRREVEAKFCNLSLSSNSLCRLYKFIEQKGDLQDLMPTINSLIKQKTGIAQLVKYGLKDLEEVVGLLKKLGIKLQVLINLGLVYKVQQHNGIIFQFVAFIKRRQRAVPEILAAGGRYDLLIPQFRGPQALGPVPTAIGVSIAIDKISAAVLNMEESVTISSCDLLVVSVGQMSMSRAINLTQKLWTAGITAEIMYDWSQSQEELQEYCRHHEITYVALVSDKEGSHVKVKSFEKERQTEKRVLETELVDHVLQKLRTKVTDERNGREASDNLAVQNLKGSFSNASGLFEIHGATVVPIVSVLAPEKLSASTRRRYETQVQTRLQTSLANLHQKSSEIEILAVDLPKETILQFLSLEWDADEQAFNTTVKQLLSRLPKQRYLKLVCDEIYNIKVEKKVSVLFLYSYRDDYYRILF
Tyrosine-protein kinase CSK, sequence (P41240 2-450 limits assumed): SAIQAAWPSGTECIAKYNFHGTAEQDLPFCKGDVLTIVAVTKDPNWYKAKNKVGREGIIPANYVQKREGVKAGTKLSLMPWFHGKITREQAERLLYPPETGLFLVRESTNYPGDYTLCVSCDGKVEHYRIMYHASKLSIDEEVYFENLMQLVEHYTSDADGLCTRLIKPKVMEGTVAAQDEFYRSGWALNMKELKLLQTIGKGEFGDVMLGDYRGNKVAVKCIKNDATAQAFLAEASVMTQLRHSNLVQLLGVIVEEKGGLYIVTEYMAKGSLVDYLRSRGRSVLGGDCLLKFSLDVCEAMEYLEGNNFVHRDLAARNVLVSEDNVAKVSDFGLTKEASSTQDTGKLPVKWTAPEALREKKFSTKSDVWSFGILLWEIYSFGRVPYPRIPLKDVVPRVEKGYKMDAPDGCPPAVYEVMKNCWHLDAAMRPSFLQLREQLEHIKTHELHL
Serine/threonine-protein kinase/endoribonuclease IRE1, sequence (O75460 19-977 limits assumed): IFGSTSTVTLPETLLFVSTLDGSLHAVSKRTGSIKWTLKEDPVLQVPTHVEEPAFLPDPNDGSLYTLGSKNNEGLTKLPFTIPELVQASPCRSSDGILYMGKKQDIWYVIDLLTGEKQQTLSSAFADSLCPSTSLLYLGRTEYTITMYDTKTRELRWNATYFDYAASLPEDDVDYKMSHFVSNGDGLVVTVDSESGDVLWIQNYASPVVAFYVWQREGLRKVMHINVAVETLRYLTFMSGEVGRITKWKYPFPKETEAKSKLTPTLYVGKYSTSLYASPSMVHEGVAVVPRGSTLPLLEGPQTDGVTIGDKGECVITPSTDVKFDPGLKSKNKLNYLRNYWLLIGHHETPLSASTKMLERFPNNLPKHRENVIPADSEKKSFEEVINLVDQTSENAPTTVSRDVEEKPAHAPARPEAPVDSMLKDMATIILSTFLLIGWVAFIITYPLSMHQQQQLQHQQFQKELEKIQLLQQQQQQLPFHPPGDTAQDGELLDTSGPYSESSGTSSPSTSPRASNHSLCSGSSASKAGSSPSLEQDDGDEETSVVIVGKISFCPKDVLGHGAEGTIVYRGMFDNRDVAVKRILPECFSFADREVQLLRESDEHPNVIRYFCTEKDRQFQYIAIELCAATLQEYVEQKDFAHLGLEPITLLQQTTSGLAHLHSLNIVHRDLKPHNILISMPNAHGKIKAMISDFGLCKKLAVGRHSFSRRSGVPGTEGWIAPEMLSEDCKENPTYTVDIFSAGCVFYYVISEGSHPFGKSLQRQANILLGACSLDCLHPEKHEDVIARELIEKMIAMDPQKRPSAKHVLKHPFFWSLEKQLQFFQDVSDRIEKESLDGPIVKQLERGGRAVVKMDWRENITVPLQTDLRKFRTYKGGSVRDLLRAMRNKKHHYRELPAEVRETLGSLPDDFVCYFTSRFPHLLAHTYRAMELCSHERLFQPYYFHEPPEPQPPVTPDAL
MAP/microtubule affinity-regulating kinase 3, sequence (P27448 whole entry, looked up): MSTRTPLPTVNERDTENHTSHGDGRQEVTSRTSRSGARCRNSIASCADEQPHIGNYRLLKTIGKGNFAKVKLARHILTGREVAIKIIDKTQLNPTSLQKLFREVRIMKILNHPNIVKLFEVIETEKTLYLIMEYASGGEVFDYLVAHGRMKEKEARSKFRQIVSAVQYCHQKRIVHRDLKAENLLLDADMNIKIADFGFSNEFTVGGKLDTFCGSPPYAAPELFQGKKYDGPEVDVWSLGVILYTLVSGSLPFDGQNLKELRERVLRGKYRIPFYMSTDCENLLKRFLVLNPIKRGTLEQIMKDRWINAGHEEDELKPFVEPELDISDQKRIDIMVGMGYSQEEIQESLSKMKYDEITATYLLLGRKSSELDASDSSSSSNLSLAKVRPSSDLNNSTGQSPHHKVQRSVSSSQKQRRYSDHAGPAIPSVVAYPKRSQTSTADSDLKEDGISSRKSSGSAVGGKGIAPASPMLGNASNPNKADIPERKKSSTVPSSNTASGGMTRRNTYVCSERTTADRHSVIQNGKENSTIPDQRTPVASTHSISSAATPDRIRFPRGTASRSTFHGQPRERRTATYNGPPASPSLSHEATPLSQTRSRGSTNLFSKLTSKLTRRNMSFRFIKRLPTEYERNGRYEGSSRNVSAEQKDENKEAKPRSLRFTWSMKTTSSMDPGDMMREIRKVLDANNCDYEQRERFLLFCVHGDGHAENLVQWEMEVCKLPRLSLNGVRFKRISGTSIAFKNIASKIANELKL

Broadly, the inhibition is the relative decrease from the control value, in per cent. In general, IC50 refers to the midpoint of a concentration-inhibition curve. Read a high IC50 as a need for much substance. For `CCOc1cc(N2CCC(O)CC2)ccc1Nc1ncc2c(n1)N(C)c1ccccc1C(=O)N2C`, the inhibition in assay [1] is -3.4%; in assay [3] it was 16.5%; in [5] it was 37.2%; in [6] it was -3.4%; in assay [7], 0.3%; in [8], 17%. Besides, the figures for the inhibition in [10], in [12] and in [13] were -1.6%, 2.9% and 7%, respectively. Besides, the outcome in [2] was inactive. The inhibition at 2 µM in [4] came out at 6.4%. Moreover, the IC50 in assay [9] and in assay [11] was greater than 50 µM throughout.

For the origin of these results see ChEMBL document CHEMBL5661979, “Pharmacological inhibition of BMK1 suppresses tumor growth through promyelocytic leukemia protein” (Cancer Cell, 2010).
